According to ChEMBL document CHEMBL3407477, “Synthesis and biological evaluation of compact, conformationally constrained bifunctional opioid agonist - neurokinin-1 antagonist peptidomimetics” (Eur J Med Chem, 2015):
Activity calls are given as the source filed them.

How the values were obtained:
[1] = species on record: Rattus norvegicus; assay: Antinociceptive activity in Wistar rat at 0.1 nmol, it after 30 mins by tail flick test; type: functional
How it was run: (§1)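 Naive male Wistar rats (250-300 g) with i.t. catheters received a single i.t. injection in water for injection (5 µl plus 10 µl flush), 7 days after catheter implantation. Tail-flick latency to a light-bulb heat stimulus at two-thirds of tail length was read 30 min post-dose (timepoints up to 180 min), with a 9 s cut-off. Data are %MPE = (TL-BL)/(cut-off-BL)×100, 7-12 rats/group, ANOVA with Bonferroni.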

[2] = system: Mus musculus; assay: Antinociceptive activity in C57Bl6 mouse at 1.21 umol/kg, iv after 30 mins by tail flick test; type: functional, organism-based
How it was run: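 Male C57Bl6 mice (25-28 g) received a single i.v. dose dissolved in saline or water for injection. Radiant-heat tail-flick latency was measured at 5, 15, 30, 60, 120 and 180 min, with a 7 s cut-off. Data are %MPE, 6-8 mice/group.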

[3] = species on record: Rattus norvegicus; assay: Selectivity ratio of Ki for rat brain DOR to Ki for rat brain MOR
[4] = species on record: Rattus norvegicus; assay: Reduction of hyperalgesia in Wistar rat chronic constriction injury model at 1 nmol, it measured 7 days post CCI challenge by cold plate test; type: functional, organism-based
How it was run: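 In catheterized male Wistar rats with sciatic CCI, a single i.t. dose in water for injection was given on day 7. Thermal hyperalgesia was measured 30 min later as latency to hind-paw shake on a 5 °C cold plate. Data are %MPE, 6-12 rats/group, ANOVA with Bonferroni.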

[5] = species on record: Rattus norvegicus; assay: Antinociceptive activity in Wistar rat at 0.001 to 0.1 nmol, it after 30 mins to 2 hrs by tail flick test; type: functional, organism-based
[6] = species on record: Rattus norvegicus; assay: Toxicity in Wistar rat chronic constriction injury model at 1 nmol, it measured 7 days post CCI challenge; type: organism-based; details: in vivo, icv_or_intrathecal, 168 h
[7] = species on record: Rattus norvegicus; assay: Antiallodynic effect in Wistar rat chronic constriction injury model at 0.001 to 1 nmol, it measured 7 days post CCI challenge by Von Frey test; type: functional, organism-based
How it was run: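 Male Wistar rats (300-350 g) with i.t. catheters (L4-L6) had CCI made by four loose silk ligatures on the right sciatic nerve. On day 7 they received a single i.t. dose in water for injection. Mechanical allodynia was measured 30 min later with an automatic von Frey device (0.5-26 g) on the midplantar hind paw. Data are %MPE, 6-12 rats/group, ANOVA with Bonferroni.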

[8] = biological target: T1, Substance-P receptor (Homo sapiens, UniProt P25103); assay: Displacement of [3H]SP from human NK1 receptor expressed in CHO cells after 20 mins by liquid scintillation counting analysis; type: cell-based
T1 sequence (P25103 whole entry): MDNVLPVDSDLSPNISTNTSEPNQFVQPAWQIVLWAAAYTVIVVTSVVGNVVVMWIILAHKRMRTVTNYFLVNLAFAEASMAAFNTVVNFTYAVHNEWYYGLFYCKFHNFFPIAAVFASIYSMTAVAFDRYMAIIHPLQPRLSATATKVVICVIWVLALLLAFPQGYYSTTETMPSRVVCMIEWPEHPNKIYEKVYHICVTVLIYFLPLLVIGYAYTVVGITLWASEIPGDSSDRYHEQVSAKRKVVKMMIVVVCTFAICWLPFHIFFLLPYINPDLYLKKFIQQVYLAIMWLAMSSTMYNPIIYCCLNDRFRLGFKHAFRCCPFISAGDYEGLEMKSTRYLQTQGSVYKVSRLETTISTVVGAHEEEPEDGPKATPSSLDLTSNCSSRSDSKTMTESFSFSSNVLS
How it was run: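 Membranes from hNK1/CHO cells (20 µg) were incubated with 0.4 nM [3H]SP and six test concentrations in duplicate. Buffer was 50 mM Tris pH 7.4 with 5 mM MgCl2, bacitracin, bestatin, captopril and PMSF, for 20 min at 25 °C. Nonspecific binding was defined with 10 µM SP. Samples were filtered on PEI-soaked GF/B, counted by scintillation, three independent experiments. Ki by Cheng-Prusoff from nonlinear-regression IC50.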

[9] = biological target: Delta-type opioid receptor (Rattus norvegicus, UniProt P33533); assay: Displacement of [3H]DSLET from rat brain DOR after 2 hrs
Sequence of Delta-type opioid receptor (Rattus norvegicus, UniProt P33533) (P33533 whole entry): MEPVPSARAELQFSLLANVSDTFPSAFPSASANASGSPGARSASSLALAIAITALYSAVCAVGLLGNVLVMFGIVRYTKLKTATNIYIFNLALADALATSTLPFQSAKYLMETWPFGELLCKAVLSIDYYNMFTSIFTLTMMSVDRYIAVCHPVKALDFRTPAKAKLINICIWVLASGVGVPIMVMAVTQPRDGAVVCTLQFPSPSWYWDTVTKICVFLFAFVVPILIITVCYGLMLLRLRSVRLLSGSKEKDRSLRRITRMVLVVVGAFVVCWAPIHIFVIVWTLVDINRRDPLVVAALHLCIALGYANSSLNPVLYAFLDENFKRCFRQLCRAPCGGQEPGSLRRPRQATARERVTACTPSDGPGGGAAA
How it was run: (§2)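 Rat brain membranes were incubated 2 h at 0 °C with 0.72 nM [3H]DAMGO (MOR) or 0.78 nM [3H]DSLET (DOR). IC50 came from log-dose displacement curves.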

[10] = biological target: Mu-type opioid receptor (Cavia porcellus, UniProt P97266); assay: Activation of MOR in guinea pig ileum; type: tissue-based
Sequence of Mu-type opioid receptor (Cavia porcellus, UniProt P97266) (P97266 whole entry): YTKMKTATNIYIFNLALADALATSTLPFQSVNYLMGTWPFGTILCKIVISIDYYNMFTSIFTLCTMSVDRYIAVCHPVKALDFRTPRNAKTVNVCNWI
How it was run: (§3)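 Isolated guinea pig ileum (MOR) and mouse vas deferens (DOR) bioassays. A [Leu5]enkephalin standard dose-response curve was run on each tissue preparation, and test IC50 values were normalized to it. Values are means of 3-4 experiments.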

[11] = biological target: Mu-type opioid receptor (Rattus norvegicus, UniProt P33535); assay: Displacement of [3H]DAMGO from rat brain MOR after 2 hrs; how it was run: as §2
Sequence of Mu-type opioid receptor (Rattus norvegicus, UniProt P33535) (P33535 whole entry): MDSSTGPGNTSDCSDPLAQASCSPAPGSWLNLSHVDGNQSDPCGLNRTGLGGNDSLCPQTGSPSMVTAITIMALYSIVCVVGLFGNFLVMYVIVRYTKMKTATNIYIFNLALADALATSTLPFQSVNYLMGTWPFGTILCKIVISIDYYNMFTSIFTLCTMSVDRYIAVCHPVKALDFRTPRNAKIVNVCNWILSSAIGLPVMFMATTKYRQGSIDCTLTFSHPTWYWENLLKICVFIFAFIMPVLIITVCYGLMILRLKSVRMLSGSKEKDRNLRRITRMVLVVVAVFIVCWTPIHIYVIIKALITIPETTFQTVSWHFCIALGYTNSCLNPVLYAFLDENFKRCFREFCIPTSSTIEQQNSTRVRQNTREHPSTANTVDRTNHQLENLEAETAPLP

[12] = biological target: Delta-type opioid receptor (Mus musculus, UniProt P32300); assay: Activation of DOR in mouse vas deferens; how it was run: as §3
Sequence of Delta-type opioid receptor (Mus musculus, UniProt P32300) (P32300 whole entry): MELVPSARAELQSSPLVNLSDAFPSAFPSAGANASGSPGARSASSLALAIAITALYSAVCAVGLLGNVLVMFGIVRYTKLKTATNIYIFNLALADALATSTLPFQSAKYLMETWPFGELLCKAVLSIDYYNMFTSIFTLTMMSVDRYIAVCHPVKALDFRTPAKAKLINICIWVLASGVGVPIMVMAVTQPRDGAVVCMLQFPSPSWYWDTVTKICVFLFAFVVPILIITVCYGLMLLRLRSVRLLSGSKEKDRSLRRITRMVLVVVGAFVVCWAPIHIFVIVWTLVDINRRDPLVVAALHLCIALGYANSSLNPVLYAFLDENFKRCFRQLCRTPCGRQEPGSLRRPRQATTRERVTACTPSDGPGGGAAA

[13] = species on record: Rattus norvegicus; assay: Antinociceptive activity in Wistar rat at 0.001 to 0.1 nmol, it after 30 mins by tail flick test; type: functional, organism-based; how it was run: as §1
[14] = biological target: T1, Substance-P receptor; assay: Antagonist activity at human NK1 receptor expressed in CHO cells by luminescence assay in presence of SP peptide; type: cell-based; details: read-out: pA2 (converted)

`Cc1cc(O)cc(C)c1C[C@H](N)C(=O)N[C@H](CCCNC(=N)N)C(=O)N[C@H]1Cc2ccccc2CN(CCC(N)=O)C1=O` was tested, and the MPE [1] was 99.7%, the Activity [2] was “Active” and the Ratio Ki [3] was 12.7. The Activity [4] was “Active”, the Activity [5] was “Active” and the Activity [6] was “Toxic”. The Activity [7] was “Active”.
With `Cc1cc(O)cc(C)c1C[C@H](N)C(=O)N[C@H](CCCN=C(N)N)C(=O)N[C@H]1Cc2ccccc2CN(CC(N)=O)C1=O` the Activity [6] was “Toxic”.
`Cc1cc(O)cc(C)c1C[C@H](N)C(=O)N[C@H](CCCNC(=N)N)C(=O)N[C@H]1Cc2ccccc2CN(CC(=O)N(C)Cc2ccccc2)C1=O` showed a Ratio Ki [3] of 24.8.
`Cc1cc(O)cc(C)c1C[C@H](N)C(=O)N[C@H](CCCNC(=N)N)C(=O)N[C@H]1Cc2ccccc2CN(CC(=O)NCc2ccccc2)C1=O` showed a Ki [8] of 6190 nM, a Ratio Ki [3] of 4.4 and a Ki [9] of 0.62 nM. It also gave an IC50 [10] of 4.44 nM, a Ki [11] of 0.14 nM and an IC50 [12] of 3.5 nM.
`Cc1cc(O)cc(C)c1C[C@H](N)C(=O)N[C@H](CCCNC(=N)N)C(=O)N[C@H]1Cc2ccccc2CN(CC(N)=O)C1=O` was tested, and the Ratio Ki [3] was 4, the Activity [4] was “Active” and the Activity [13] was “Active”. For the same compound, the Activity [7] was “Active”.
`Cc1cc(O)cc(C)c1C[C@H](N)C(=O)N[C@H](CCCNC(N)=O)C(=O)N[C@H]1Cc2ccccc2CN(CCC(=O)N(C)Cc2cc(C(F)(F)F)cc(C(F)(F)F)c2)C1=O` was tested, and the Ki [8] was 34.7 nM, the Ratio Ki [3] was 1.5 and the Kb [14] was 537 nM. For the same compound, the Ki [9] was 0.55 nM, the IC50 [10] was 2.03 nM and the Ki [11] was 0.37 nM. The IC50 [12] was 1.06 nM.
Work on `Cc1cc(O)cc(C)c1C[C@H](N)C(=O)N[C@H](CCCNC(=N)N)C(=O)N[C@H]1Cc2ccccc2CN(CCC(=O)N(C)Cc2cc(C(F)(F)F)cc(C(F)(F)F)c2)C1=O` yielded a Ki [8] of 59.7 nM, a Ratio Ki [3] of 25.3 and a Kb [14] of 912 nM. The Ki [9] was 2.14 nM, the IC50 [10] was 11.3 nM and the Ki [11] was 0.08 nM. For the same compound, the IC50 [12] was 6.2 nM.
`Cc1cc(O)cc(C)c1C[C@H](N)C(=O)N[C@H](CCCNC(=N)N)C(=O)N[C@H]1Cc2ccccc2CN(CCC(=O)N(Cc2ccccc2)CC(C)C)C1=O` gave a Ki [8] of 308 nM.
